These results are taken from PubChem BioAssay.

Molecules are shown by their SMILES. Activity calls are given as the source filed them.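 The calls were made as follows, unless noted: active = viability at or under a set limit in both replicates, limit being median viability minus 3 SD (cut at about 48% in these data, passing the limit was not always enough); inconclusive = at or under the limit in just one replicate; inactive = at or above the limit in both replicates.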

Assay [1] can be described thus: SK-BR-3 cell growth inhibitors, pilot screen, 24 h, human (AID 572;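 active = viability at or below 10% of carrier control in both of two separate runs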;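 also: compound exposure lasted between 18 and 24 h rather than exactly 24 h; 100% = carrier-treated control wells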). The following applies: SK-BR-3 viability, CellTiter-Glo luminescence, at 10 µM, stronger effect = lower value.
Assay [2] is described as follows: HUVEC growth inhibition – cell-based, human, primary screen (AID 575;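 active = viability at or below 30% in both replicate assays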;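 also: 100% = median of untreated cell wells with 0.1% DMSO on each plate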). The following applies: HUVEC proliferation, CellTiter-Glo luminescence, 72 h; at 10 µM; stronger effect = lower value. A digest of the protocol: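 Test system – primary HUVEC, no more than 12 passages · Dosing – one dose, 10 µM final, 0.1% DMSO · Times – 72 h treatment at 37 °C · Measured by – ATP-based CellTiter-Glo luminescent read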

Assay [3] can be described thus: growth inhibitors of H69AR lung tumor, primary screen, human, duplicate replicates (AID 580).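 Also: 100% = mean luminescence of untreated wells and 0% = no signal.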 Conditions: H69AR lung tumor cells viability, ATP luminescence, 72 h; at 10 µM; stronger effect = lower value.
The nature of assay [4]: reversal of MRP1-mediated doxorubicin resistance, pilot screen, H69AR cells, doxorubicin co-treatment (AID 601;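 active = viability loss from added drug above about 55%, and viability with drug at most 40%, in both replicates, limit read from the data, passing the limit was not always enough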). Conditions: CellTiter-Glo, 72 h, at 10 µM; for differential viability (reversal): stronger effect = higher value.
Assay [5] in a line: 384-well plate pilot, post-Golgi transport modulator project, inhibition of yeast transport mutant growth (AID 636; in the data active = inhibition above about 31%). Conditions: absorbance 615 nm, about 18 h, stronger effect = higher value.
The nature of assay [6]: growth suppression of yeast trafficking mutant, preliminary HTS, modulators of trafficking downstream of Golgi apparatus project, 1536-format plate, OD 615 nm (AID 637; in the data active = inhibition above about 30%). The following applies: yeast transport mutant growth, absorbance 615 nm, 18 h; stronger effect = higher value.
[7] abbreviates: H69AR cells + 2 uM doxorubicin, measured here: viability with 2 uM doxorubicin, stronger effect = lower value.
Where [8] appears, read: H69AR cells, compound alone cytotoxicity.

`CC(C)CN(C(=O)c1ccc(=O)n(C)n1)c1nc2ccccc2s1`: the viability in assay [1] is 94% (inactive); in assay [2], 107% (inactive); in assay [3] it was 90.2% (inactive); in assay [4] (setting [7]), 85.2%; in assay [4] (setting [8]) it was 90.2%. For the same compound, the differential viability (reversal) in assay [4] (H69AR cells + 2 uM doxorubicin) was 4.96% (inactive). In addition, the inhibition in assay [5] is -1.08% (inactive); in assay [6] it was 1.09% (inactive).

Regarding `Cc1cccc(-n2ncc3c(NCc4cccs4)ncnc32)c1`, the viability in assay [1] is 64% (inactive); in assay [2] it was 61.8% (inactive); in assay [3], 66.1% (inactive); in assay [4] (setting [7]) it was 88.9%; in assay [4] (setting [8]), 66.1%. In addition, the differential viability (reversal) in assay [4] (H69AR cells + 2 uM doxorubicin) was -22.8% (inactive). Further, the inhibition is 26.2% (inactive) in assay [5] and 0.36% (inactive) in assay [6].

For `CCC(C)n1ncn(-c2ccc(N3CCN(c4ccc(OCC5COC(Cn6cncn6)(c6ccc(Cl)cc6Cl)O5)cc4)CC3)cc2)c1=O` (stereo unspecified), the viability is 84% (inactive) in assay [1]; 7.76% (active) in assay [2]; 69.8% (inactive) in assay [3]; 71.8% in assay [4] (setting [7]); 69.8% in assay [4] (setting [8]). For the same compound, in assay [4] (H69AR cells + 2 uM doxorubicin), the differential viability (reversal) is -1.92% (inactive). The inhibition is 100% (active) in assay [5] and 96.7% (active) in assay [6].

`CCOc1ccc(-c2c(C#N)c(N)nc3c2c(=O)n(C)c(=O)n3C)cc1OC`: the viability in assay [1] was 114% (inactive); in assay [2] it was 86% (inactive); in assay [3], 94.7% (inactive); in assay [4] (setting [7]) it was 92.1%; in assay [4] (setting [8]), 94.7%. For the same compound, the differential viability (reversal) in assay [4] (H69AR cells + 2 uM doxorubicin) is 2.56% (inactive). Moreover, the inhibition in assay [5] was -6.44% (inactive); in assay [6] it was 6.77% (inactive).

As for `Cc1ccc2c(c1)N(CC(=O)Nc1ccc3c(c1)OCCO3)C(=O)CO2`, the viability is 104% (inactive) in assay [1]; 103% (inactive) in assay [2]; 105% (inactive) in assay [3]; 94.3% in assay [4] (setting [7]); 105% in assay [4] (setting [8]). Also, the differential viability (reversal) in assay [4] (H69AR cells + 2 uM doxorubicin) was 10.7% (inactive). Further, the figures for the inhibition in assay [5] and in assay [6] were -5% (inactive) and -4.73% (inactive), respectively.

On to `Cc1ccc(C2C(C(=O)c3sc(C)nc3C)=C(O)C(=O)N2CCN(C)C)o1` (stereo unspecified), for which the viability in assay [1] is 93% (inactive); in assay [2], 114% (inactive); in assay [3], 103% (inactive); in assay [4] (setting [7]), 99.1%; in assay [4] (setting [8]), 103%. Moreover, the differential viability (reversal) in assay [4] (H69AR cells + 2 uM doxorubicin) is 3.58% (inactive). For the same compound, the values for the inhibition in assay [5] and in assay [6] were -3.65% (inactive) and 0% (inactive), respectively.

Consider `O=C(CSc1ncn[nH]1)NC1CC2CCC1C2` (stereo unspecified), for which the viability was 94% (inactive) in assay [1]; 103% (inactive) in assay [2]; 98% (inactive) in assay [3]; 120% in assay [4] (setting [7]); 98% in assay [4] (setting [8]). For the same compound, the differential viability (reversal) in assay [4] (H69AR cells + 2 uM doxorubicin) was -22.4% (inactive). Also, the inhibition in assay [5] was -5.34% (inactive); in assay [6], -1.82% (inactive).

For the compound `Cc1cc(NC(=O)c2ccccc2)ncc1NC(=O)c1ccco1`, the viability in assay [1] was 94% (inactive); in assay [2], 96.2% (inactive); in assay [3] it was 109% (inactive); in assay [4] (setting [7]), 99.9%; in assay [4] (setting [8]), 109%. The differential viability (reversal) in assay [4] (H69AR cells + 2 uM doxorubicin) was 9.27% (inactive). The inhibition in assay [5] was -4.42% (inactive); in assay [6], 0.32% (inactive).

For the compound `COc1ccc2nc(S(=O)Cc3ncc(C)c(OC)c3C)[nH]c2c1` (stereo unspecified), the viability was 88% (inactive) in assay [1]; 71.1% (inactive) in assay [2]; 80.8% (inactive) in assay [3]; 94.1% in assay [4] (setting [7]); 80.8% in assay [4] (setting [8]). For the same compound, the differential viability (reversal) in assay [4] (H69AR cells + 2 uM doxorubicin) was -13.3% (inactive). Besides, the values for the inhibition in assay [5] and in assay [6] were -1.69% (inactive) and -2.5% (inactive), respectively.

`COc1cccc(-c2cc(C(=O)Nc3c(C)nn(Cc4ccccc4)c3C)no2)c1`: the viability in assay [1] was 158% (inactive); in assay [2] it was 82.6% (inactive); in assay [3] it was 98.2% (inactive); in assay [4] (setting [7]), 89.5%; in assay [4] (setting [8]), 98.2%. Also, the differential viability (reversal) in assay [4] (H69AR cells + 2 uM doxorubicin) is 8.66% (inactive). Moreover, the inhibition in assay [5] is -5.81% (inactive); in assay [6], -7.33% (inactive).

On to `CCN(CC)S(=O)(=O)c1cccc(-c2nnc(SCCOc3ccccc3C)o2)c1`, for which the viability was 75% (inactive) in assay [1]; 89% (inactive) in assay [2]; 87.9% (inactive) in assay [3]; 69.3% in assay [4] (setting [7]); 87.9% in assay [4] (setting [8]). Further, the differential viability (reversal) in assay [4] (H69AR cells + 2 uM doxorubicin) is 18.7% (inactive). In addition, the inhibition was -2.6% (inactive) in assay [5] and 8.36% (inactive) in assay [6].

Regarding `COc1ccccc1N(CC(=O)NC1CCCC1)C(=O)c1csnn1`, the viability is 97% (inactive) in assay [1]; 89.7% (inactive) in assay [2]; 90% (inactive) in assay [3]; 57.5% in assay [4] (setting [7]); 90% in assay [4] (setting [8]). Also, in assay [4] (H69AR cells + 2 uM doxorubicin), the differential viability (reversal) is 32.5% (inactive). For the same compound, the inhibition in assay [5] is -1.47% (inactive); in assay [6], -8.36% (inactive).
